Data published in article PMC9359741 (Clinical Cancer Research, 2022).
“And” between values parts separate entries of the source, which are not always exact repeats. Equal values may be shown once.

Key:
Assay type in all cases: in vivo, human
[1] = test system: pancreatic ductal adenocarcinoma (PDA); experiment: Phase 2 efficacy
In short: (§1)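 Oral test compound 300 mg QD plus anti-PD-1 antibody 200 mg IV Q3W. PD-1/PD-L1 IR cohort: progression on anti-PD-1/PD-L1 (RECIST or irRC). prOVCA cohort: progression ≤6 months after ≥4 platinum cycles. PDA cohort: ≥1 prior systemic line. Investigator assessed best response per RECIST v1.1 and irRC. ORR used confirmed responses with Clopper–Pearson 95% CI; all dosed patients. Screening tissue was profiled for MSI/MMR, TMB and gene expression.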

[2] = test system: patients with PDA, PD-1/PD-L1 IR advanced solid tumors or prOVCA; experiment: Phase 2, ARRY-382 300 mg QD plus pembrolizumab 200 mg IV Q3W: adverse events; details: for Deaths: mostly disease progression
In short: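 Open-label study at 12 US centres with three cohorts: pancreatic ductal adenocarcinoma after ≥1 prior systemic line; tumours progressing on anti-PD-1/PD-L1; ovarian, peritoneal or fallopian cancer progressing ≤6 months after ≥4 platinum cycles. Oral test compound 300 mg QD plus anti-PD-1 antibody 200 mg IV every 3 weeks. AEs, SAEs and labs graded by CTCAE v4.03 in all dosed patients; descriptive summary.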

[3] = test system: platinum-resistant ovarian cancer (prOVCA); experiment: Phase 2 efficacy
In short: as §1

Cc1cccc(Cn2nc(C3CC3)c3c(NC(=O)c4cnc5cc(OCCN6CCN(C)CC6)ccn45)cccc32)n1 [ARRY-382]
Median OS ([1]; PDA): 2.2 (95% CI, 1.5–4.9) months | Median PFS ([1]; PDA): 1.4 (95% CI, 0.9–2.8) months | Median irPFS per irRC ([1]; PDA): 1.3 (95% CI, 0.9–2.7) months | DOR of confirmed PR ([1]; PDA cohort, 1 patient (MSI-Stable, TMB-Low, PD-L1 negative)): 2.4 months | Best overall response: CR ([1]; PDA, N = 27): 0 (0.0) n (%) | Best overall response: NE ([1]; PDA, N = 27): 14 (51.9) n (%) | Best overall response: PD ([1]; PDA, N = 27): 7 (25.9%) n (%) and 7 (25.9) n (%) | Best overall response: PR ([1]; PDA, N = 27): 1 (3.7) n (%) | Best overall response: SD ([1]; PDA, N = 27): 5 (18.5) n (%) | Immune-related best overall response: CR ([1]; PDA, N = 27): 0 (0.0) n (%) | Immune-related best overall response: NE ([1]; PDA, N = 27): 19 (70.4) n (%) | Immune-related best overall response: PD ([1]; PDA, N = 27): 0 (0.0) n (%) | Immune-related best overall response: PR ([1]; PDA, N = 27): 1 (3.7) n (%) | Immune-related best overall response: SD ([1]; PDA, N = 27): 7 (25.9) n (%) | ORR, % (95% CI) ([1]; confirmed, PDA, N = 27): 3.7 (0.1–19.0) % | ir-ORR, % (95% CI) ([1]; confirmed, PDA, N = 27): 3.7 (0.1–19.0) % | ARRY-382-related SAEs ([2]; PD-1/PD-L1 IR): 15.8% | ARRY-382-related fatigue ([2]; PD-1/PD-L1 IR): 47.4% | ARRY-382-related grade ≥3 AEs ([2]; PD-1/PD-L1 IR): 57.9% | ARRY-382-related increased CPK ([2]; PD-1/PD-L1 IR): 47.4% | ARRY-382-related nausea ([2]; PD-1/PD-L1 IR): 42.1% | Dose reduction or interruption of ARRY-382 due to AEs ([2]; PD-1/PD-L1 IR): 13 (68.4%) n (%) | Patients with ≥1 dose reduction or interruption of ARRY-382 ([2]; PD-1/PD-L1 IR): 15 (78.9%) n (%) | Permanent discontinuations due to AEs ([2]; PD-1/PD-L1 IR): 1 (5.3%) n (%) | ARRY-382-related AEs: ALT increased ([2]; PD-1/PD-L1 IR, N = 19): 2 (10.5) n (%) | ARRY-382-related AEs: AST increased ([2]; PD-1/PD-L1 IR, N = 19): 6 (31.6) n (%) | ARRY-382-related AEs: All AEs ([2]; PD-1/PD-L1 IR, N = 19): 17 (89.5%) n (%) and 17 (89.5) n (%) | ARRY-382-related AEs: Amylase increased ([2]; PD-1/PD-L1 IR, N = 19): 4 (21.1) n (%) | ARRY-382-related AEs: Blood CPK increased ([2]; PD-1/PD-L1 IR, N = 19): 9 (47.4) n (%) | ARRY-382-related AEs: Decreased appetite ([2]; PD-1/PD-L1 IR, N = 19): 3 (15.8) n (%) | ARRY-382-related AEs: Diarrhea ([2]; PD-1/PD-L1 IR, N = 19): 5 (26.3) n (%) | ARRY-382-related AEs: Fatigue ([2]; PD-1/PD-L1 IR, N = 19): 9 (47.4) n (%) | ARRY-382-related AEs: Nausea ([2]; PD-1/PD-L1 IR, N = 19): 8 (42.1) n (%) | ARRY-382-related AEs: Vomiting ([2]; PD-1/PD-L1 IR, N = 19): 7 (36.8) n (%) | Deaths ([2]; PD-1/PD-L1 IR): 10 (52.6%) n (%) | ARRY-382-related SAEs ([2]; PDA): 11.1% | ARRY-382-related fatigue ([2]; PDA): 33.3% | ARRY-382-related grade ≥3 AEs ([2]; PDA): 25.9% | ARRY-382-related increased AST ([2]; PDA): 18.5% | ARRY-382-related increased CPK ([2]; PDA): 18.5% | ARRY-382-related nausea ([2]; PDA): 18.5% | Dose reduction or interruption of ARRY-382 due to AEs ([2]; PDA): 10 (37.0%) n (%) | Patients with ≥1 dose reduction or interruption of ARRY-382 ([2]; PDA): 16 (59.3%) n (%) | Permanent discontinuations due to AEs ([2]; PDA): 4 (14.8%) n (%) | ARRY-382-related AEs: ALT increased ([2]; PDA, N = 27): 4 (14.8) n (%) | ARRY-382-related AEs: AST increased ([2]; PDA, N = 27): 5 (18.5) n (%) | ARRY-382-related AEs: All AEs ([2]; PDA, N = 27): 17 (63.0%) n (%) and 17 (63.0) n (%) | ARRY-382-related AEs: Amylase increased ([2]; PDA, N = 27): 2 (7.4) n (%) | ARRY-382-related AEs: Blood CPK increased ([2]; PDA, N = 27): 5 (18.5) n (%) | ARRY-382-related AEs: Decreased appetite ([2]; PDA, N = 27): 5 (18.5) n (%) | ARRY-382-related AEs: Diarrhea ([2]; PDA, N = 27): 4 (14.8) n (%) | ARRY-382-related AEs: Fatigue ([2]; PDA, N = 27): 9 (33.3) n (%) | ARRY-382-related AEs: Nausea ([2]; PDA, N = 27): 5 (18.5) n (%) | ARRY-382-related AEs: Vomiting ([2]; PDA, N = 27): 2 (7.4) n (%) | Deaths ([2]; PDA): 20 (74.1%) n (%) | ARRY-382-related AEs: ALT increased ([2]; Total, N = 57): 10 (17.5) n (%) | ARRY-382-related AEs: AST increased ([2]; Total, N = 57): 15 (26.3) n (%) | ARRY-382-related AEs: All AEs ([2]; Total, N = 57): 43 (75.4%) n (%) and 43 (75.4) n (%) | ARRY-382-related AEs: Amylase increased ([2]; Total, N = 57): 6 (10.5) n (%) | ARRY-382-related AEs: Blood CPK increased ([2]; Total, N = 57): 16 (28.1) n (%) | ARRY-382-related AEs: Decreased appetite ([2]; Total, N = 57): 8 (14.0) n (%) | ARRY-382-related AEs: Diarrhea ([2]; Total, N = 57): 9 (15.8) n (%) | ARRY-382-related AEs: Fatigue ([2]; Total, N = 57): 18 (31.6) n (%) | ARRY-382-related AEs: Nausea ([2]; Total, N = 57): 16 (28.1) n (%) | ARRY-382-related AEs: Vomiting ([2]; Total, N = 57): 10 (17.5) n (%) | Patients with ≥1 TEAE ([2]; in each cohort): > 90% | Patients with a Grade 4 AE ([2]; overall): 7 (12.3%) n (%) | Patients with a grade 3 AE ([2]; overall): 33 (57.9%) n (%) | Periorbital edema ([2]; overall): 7.0% | Patients with a grade 5 AE ([2]; overall, none related to study treatment): 3 (5.3%) n (%) | ARRY-382-related SAEs ([2]; prOVCA): 0.0% | ARRY-382-related grade ≥3 AEs ([2]; prOVCA): 45.5% | Dose reduction or interruption of ARRY-382 due to AEs ([2]; prOVCA): 7 (63.6%) n (%) | Patients with ≥1 dose reduction or interruption of ARRY-382 ([2]; prOVCA): 7 (63.6%) n (%) | Permanent discontinuations due to AEs ([2]; prOVCA): 1 (9.1%) n (%) | Treatment discontinuations due to AEs (primary reason) ([2]; prOVCA): 2 (18.2%) n (%) | ARRY-382-related AEs: ALT increased ([2]; prOVCA, N = 11): 4 (36.4) n (%) | ARRY-382-related AEs: AST increased ([2]; prOVCA, N = 11): 4 (36.4) n (%) | ARRY-382-related AEs: All AEs ([2]; prOVCA, N = 11): 9 (81.8%) n (%) and 9 (81.8) n (%) | ARRY-382-related AEs: Amylase increased ([2]; prOVCA, N = 11): 0 (0.0) n (%) | ARRY-382-related AEs: Blood CPK increased ([2]; prOVCA, N = 11): 2 (18.2) n (%) | ARRY-382-related AEs: Decreased appetite ([2]; prOVCA, N = 11): 0 (0.0) n (%) | ARRY-382-related AEs: Diarrhea ([2]; prOVCA, N = 11): 0 (0.0) n (%) | ARRY-382-related AEs: Fatigue ([2]; prOVCA, N = 11): 0 (0.0) n (%) | ARRY-382-related AEs: Nausea ([2]; prOVCA, N = 11): 3 (27.3) n (%) | ARRY-382-related AEs: Vomiting ([2]; prOVCA, N = 11): 1 (9.1) n (%) | Deaths ([2]; prOVCA): 5 (45.5%) n (%) | Median OS [3]: NR (95% CI, 5.3–NR) | Median PFS [3]: 2.1 (95% CI, 1.2–4.1) months | Median irPFS per irRC [3]: 2.5 (95% CI, 1.2–NR) months | Best overall response: CR ([3]; N = 11): 0 (0.0) n (%) | Best overall response: NE ([3]; N = 11): 2 (18.2) n (%) | Best overall response: PD ([3]; N = 11): 5 (45.5%) n (%) and 5 (45.5) n (%) | Best overall response: PR ([3]; N = 11): 0 (0.0) n (%) | Best overall response: SD ([3]; N = 11): 4 (36.4%) n (%) and 4 (36.4) n (%) | Immune-related best overall response: CR ([3]; N = 11): 0 (0.0) n (%) | Immune-related best overall response: NE ([3]; N = 11): 5 (45.5) n (%) | Immune-related best overall response: PD ([3]; N = 11): 0 (0.0) n (%) | Immune-related best overall response: PR ([3]; N = 11): 0 (0.0) n (%) | Immune-related best overall response: SD ([3]; N = 11): 6 (54.5) n (%) | ORR, % (95% CI) ([3]; confirmed, N = 11): 0.0 (0.0–28.5) % | ir-ORR, % (95% CI) ([3]; confirmed, N = 11): 0.0 (0.0–28.5) %
